From ChEMBL document CHEMBL3124861, “Application of ProTide technology to gemcitabine: a successful approach to overcome the key cancer resistance mechanisms leads to a new agent (NUC-1031) in clinical development” (J Med Chem, 2014) come the findings set out here.

One may read the IC50 as the concentration that gives 50% inhibition. Broadly, the EC50 is the concentration giving half of the maximal effect. Usually half-life stands for the time needed for the level to fall by half in the phase considered. Low readings indicate rapid decline, high ones slow decline.

Calls of active or inactive are those of the source.

For one series, the system named is L1210. Kind of series: Cytostatic activity against mouse L1210 cells after 48 hrs by coulter counter analysis. It counts as functional, cell-based. Conditions: L1210, 48 h. The gist of the method: (§1)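 Tumor cell proliferation assay with murine leukemia and human T-lymphoblast cells. IC50 is the concentration that inhibits proliferation by 50%. Values are means of at least two independent experiments.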

For the next series, the system named is CCRF-CEM. Kind of series: Cytostatic activity against human CEM cells after 72 hrs by coulter counter analysis. It counts as functional, cell-based. The gist of the method: as §1
Series [1] has as its system BXPC-3. Kind of series: Cytostatic activity against human BxPC3 cells after 72 hrs by MTS assay. It is filed as functional, cell-based. Conditions: BXPC-3, 72 h. A digest of the protocol: (§2)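 Pancreatic carcinoma cell proliferation assay. IC50 is the concentration that inhibits tumor cell proliferation by 50%. Values are means of at least two independent experiments.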

Series [2] concerns MIA PaCa-2. Kind of series: Cytostatic activity against human MIAPaCa2 cells after 72 hrs by MTS assay. It counts as functional, cell-based. Conditions: MIA PaCa-2, 72 h. The gist of the method:
as §2
(Formazan colour is commonly taken as a measure of viable cells.)

Series [3] has as its system MIA PaCa-2. Kind of series: Antitumor activity against human MIAPaCa2 cells xenografted in Balb/c nude mouse assessed as tumor growth inhibition at 0.076 mmol/kg, ip measured on day 7. It counts as functional, organism-based.
For another series, the system named is Mus musculus. Kind of series: Toxicity in Balb/c nude mouse xenografted with human BxPC3 cells assessed as change in body weight at 0.19 to 0.076 mmol/kg, ip administered 2 times per week for 2 weeks measured every week during compound treatment. It is filed as organism-based, BXPC-3. Conditions: in vivo, 336 h. A general note: A xenograft is tissue or cells of one species grown in another, often human tumour cells in immunodeficient mice.

Series [4] deals with MIA PaCa-2. Kind of series: Antitumor activity against human MIAPaCa2 cells xenografted in Balb/c nude mouse assessed as tumor growth inhibition at 0.19 mmol/kg, ip administered every week for 3 weeks. It is filed as functional, organism-based.
Series [5] can be described thus: Cytotoxicity against human PANC1 cells assessed as cell viability by MTT assay in absence of hENT1 inhibitor dipyridamole. Conditions: PANC-1. It is filed as functional, cell-based. The gist of the method: (§3)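 PANC1 pancreatic cancer cells were grown with the test agent, with or without dipyridamole to block hENT1 nucleoside transport. Viable cells were counted by colorimetric MTT assay, and EC50 was taken as the concentration blocking proliferation by 50%.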

Series [6] in a line: Cytotoxicity against human PANC1 cells assessed as cell viability by MTT assay in presence of hENT1 inhibitor dipyridamole. Conditions: PANC-1. It is filed as functional, cell-based. A digest of the protocol: as §3
Series [7] in a line: Cytotoxicity against human RT112 cells assessed as cell viability by MTT assay in absence of dCK substrate deoxycytidine. Conditions: RT-112. It is filed as functional, cell-based. The gist of the method:
(§4)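 RT112 cancer cells were grown with the test agent, with or without 2′-deoxycytidine as a competing dCK substrate to mimic dCK down-regulation. Viable cells were counted by colorimetric MTT assay, and EC50 was taken as the concentration blocking proliferation by 50%.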

A short description of series [8]: Prodrug activation in human MIAPaCa2 cells assessed as formation of dFdCTP after 24 hrs in presence of hENT1 inhibitor NBTI. It counts as cell-based. Conditions: mia paca-2, 24 h. A digest of the protocol: (§5)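 Pancreatic cells were exposed to the agent for 24 h, with or without a dCK inhibitor or the hENT1 inhibitor NBTI. Intracellular dFdCTP was measured by UPLC-MS/MS on a C18 column. Elution used a 10 mM ammonium acetate/acetonitrile gradient at 700 μL/min. Detection was by triple-quadrupole heated electrospray, transition m/z 502.0→159.0 at 37 V collision energy.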

Series [9] can be described thus: Prodrug activation in human BxPC3 cells assessed as formation of dFdCTP after 24 hrs in presence of hENT1 inhibitor NBTI. Conditions: bxpc-3, 24 h. It is filed as cell-based. The gist of the method: as §5
Series [10] can be described thus: Cytotoxicity against human RT112 cells assessed as cell viability by MTT assay in presence of dCK substrate deoxycytidine. Conditions: RT-112. It counts as functional, cell-based. The gist of the method: as §4
In the next series the target is Cytidine deaminase (Homo sapiens, UniProt P32320). Kind of series: Drug degradation assessed as recombinant human cytidine deaminase-mediated dFdU formation at 100 uM measured within 2 mins by UV absorption spectroscopic analysis. It is filed as ADME. The gist of the method:
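Compound or gemcitabine incubated with cytidine deaminase. UV absorption scanned at 220–350 nm over 30 min. Deamination to dFdU is read as an absorbance shift from 267 to 257 nm.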

Series [11] in a line: Prodrug activation in human BxPC3 cells assessed as formation of dFdCTP after 24 hrs in presence of dCK inhibitor 2T2D. It is filed as cell-based. Conditions: bxpc-3, 24 h. The gist of the method:
as §5

Series [12] relates to BXPC-3. Kind of series: Antitumor activity against human BxPC3 cells xenografted in Balb/c nude mouse assessed as tumor growth inhibition at 0.19 mmol/kg, ip administered every week for 3 weeks. It counts as functional, organism-based.
Another series has as its system RT-112. Kind of series: Ratio of EC50 for human RT112 cells in presence of dCK substrate deoxycytidine to EC50 for human RT112 cells in absence of dCK substrate deoxycytidine. It is filed as functional. The gist of the method: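 RT112 cells exposed to compound with or without the dCK substrate 2′-deoxycytidine, which competes for dCK activity. Viable cells counted by colorimetric MTT assay. EC50 is the concentration blocking cell proliferation, compared between the two conditions.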

A short description of series [13]: Prodrug activation in human MIAPaCa2 cells assessed as formation of dFdCTP after 24 hrs in presence of dCK inhibitor 2T2D. It counts as cell-based. Conditions: mia paca-2, 24 h. A digest of the protocol:
as §5

The test system of series [14] is BXPC-3. Kind of series: Ratio of gemcitabine IC50 to compound IC50 for human BxPC3 cells after 72 hrs by MTS assay. It is filed as functional.
Series [15] can be described thus: Half life in human hepatocytes at 1 uM. It counts as ADME, cell-based, Hepatocyte. The gist of the method:
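Compounds incubated with human hepatocytes. Half-life determined.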

Series [16] can be described thus: Metabolic stability in human liver microsomes assessed as compound remaining at 0.5 uM after 1 hr by HPLC-Ms/Ms analysis. It counts as ADME. Conditions: read-out: Stability. The gist of the method:
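Compounds incubated with human liver microsomes for 1 h. Percentage of parent remaining measured.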

The subject of series [17] is MIA PaCa-2. Kind of series: Ratio of gemcitabine IC50 to compound IC50 for human MIAPaCa2 cells after 72 hrs by MTS assay. It is filed as functional.

Cytidine deaminase, sequence (P32320 whole entry): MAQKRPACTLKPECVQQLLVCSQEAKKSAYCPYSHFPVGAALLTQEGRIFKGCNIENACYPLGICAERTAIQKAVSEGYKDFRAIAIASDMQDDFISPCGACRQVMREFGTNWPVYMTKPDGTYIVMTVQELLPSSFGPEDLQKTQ

For `CCCCCOC(=O)C(C)(C)NP(=O)(OC[C@H]1O[C@@H](n2ccc(N)nc2=O)C(F)(F)[C@@H]1O)Oc1cccc2ccccc12` (some centres not stated), the IC50 with L1210 is 0.16 µM; in the series with CCRF-CEM, 0.13 µM.

On to `CC(C)OC(=O)[C@H](C)NP(=O)(OC[C@H]1O[C@@H](n2ccc(N)nc2=O)C(F)(F)[C@@H]1O)Oc1ccccc1` (some centres not stated), for which the IC50 with L1210, in the series with BXPC-3 [1], with CCRF-CEM and in the series with MIA PaCa-2 [2] was above 5 µM in each case.

Turning to `CCCCCOC(=O)[C@H](C)NP(=O)(OC[C@H]1O[C@@H](n2ccc(N)nc2=O)C(F)(F)[C@@H]1O)Oc1ccccc1` (some centres not stated), the figures for the IC50 in the series with L1210 and with CCRF-CEM were 0.024 µM and 0.08 µM, respectively.

Consider `Nc1ccn([C@@H]2O[C@H](CO)[C@@H](O)C2(F)F)c(=O)n1` [GEMCITABINE], for which the TGI entry in the series with MIA PaCa-2 [3] and in the series with MIA PaCa-2 [4] was “Active” in each case. In addition, the Activity entry in the series with Mus musculus is listed as “Non-toxic”. Moreover, the EC50 in series [5] is 611 µM; in series [6], above 2000 µM; in [7] it was 0.0014 µM; in series [10], 0.105 µM. Besides, the Drug metabolism result in [8], in [9], in series [11] and in series [13] was “Not Active” in each case. Besides, the IC50 with BXPC-3 [1] is 0.67 µM; with CCRF-CEM, 0.086 µM; with MIA PaCa-2 [2], 1.04 µM. Also, the Stability entry at Cytidine deaminase is “Unstable”. For the same compound, the TGI result in the series with BXPC-3 [12] was “inactive”. The “Ratio EC50” value in the series with RT-112 came to 75.

Regarding `CCCCCCOC(=O)[C@H](C)NP(=O)(OC[C@H]1O[C@@H](n2ccc(N)nc2=O)C(F)(F)[C@@H]1O)Oc1cccc2ccccc12` (some centres not stated), the values for the IC50 in the series with L1210 and with CCRF-CEM were 0.022 µM and 0.075 µM, respectively.

For `CCCCCOC(=O)[C@H](C)NP(=O)(OC[C@H]1O[C@@H](n2ccc(N)nc2=O)C(F)(F)[C@@H]1O)Oc1cccc2ccccc12` (some centres not stated), the values for the IC50 in the series with L1210 and with CCRF-CEM were 0.03 µM and 0.073 µM, respectively.

Consider `C[C@H](NP(=O)(OC[C@H]1O[C@@H](n2ccc(N)nc2=O)C(F)(F)[C@@H]1O)Oc1cccc2ccccc12)C(=O)OCc1ccccc1` (some centres not stated), for which the “Ratio IC50” value in the series on BXPC-3 [14] and with MIA PaCa-2 [17] was 2 throughout. This compound displayed a half-life at 1 µM in series [15] of 1.32 h. Further, the IC50 in the series on L1210 was 0.035 µM; in the series on BXPC-3 [1], 0.24 µM; in the series on CCRF-CEM, 0.1 µM; with MIA PaCa-2 [2], 0.57 µM. Besides, the remaining at 1 h, 0.5 µM in series [16] worked out at 1%.
